ADAM17 inh = inhibits human ADAM17; P78536; recombinant ADAM17, EDANS/DABCYL FRET peptide cleavage; inhibition, % at 6.95 µM; 370,000 tested, 0.83% active;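 active = inhibition above the mean of compounds lying between control limits plus 3 SD, set per campaign, cut at about 8.5% in these data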;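 note: 0% = DMSO-only wells as the low control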
NRP1-CendR mod = alters CendR peptide binding to human NRP-1 | inhibition, % at 25 µM | O14786 | FAM-RPARPAR peptide binding to NRP-1, fluorescence polarization | 360,000 tested, 0.85% active;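 active = inhibition or corrected inhibition above about 18%, plus a signal ratio from 0.5 to 1.5, limit read from the data, passing the limit was not always enough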
ADAM10 inh = inhibitors of human ADAM10; O14672; recombinant ADAM10, EDANS/DABCYL FRET peptide cleavage, 3 h; inhibition, % at 7 µM; 370,000 tested, 0.62% active; AID 720582;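 active = inhibition above a per-campaign cutoff equal to the mean of compounds falling between control-based bounds plus 3 SD, cut at about 20% in these data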;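 note: 0% = DMSO wells while the 100% control is not disclosed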
Arrestin-AP2 inh = human beta-arrestin and AP2 interaction inhibition | AID 504490 | FITC-arrestin peptide / GST-AP2 beads, flow cytometry; AP2 beta2 appendage carries R879A mutation | inhibition, % at 10 µM | 340,000 tested, 0.31% active;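 active = inhibition above a set limit, near 3 SD of compounds lacking own fluorescence, cut at about 54% in these data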;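 note: plate controls were DMSO wells for no effect and 5 µM unlabelled arrestin peptide for full effect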
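Test system: GST-tagged AP2 beta2-adaptin appendage (R879A) on 4 µm glutathione beads; also added: fluorescein-tagged arrestin peptide at 50 nM final; timing: 12 min plus 1 h, RT; signal: flow cytometry, FL1 (488/535 nm); read-out: percent drop in bead-associated FITC signal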
CaV13 FRET inh = Disruptors of the CACNA1D IQ motif to Ca2+-dependent inactivation inhibitor domain association, primary screening, Förster resonance energy transfer in intact living …; HEK cells, CFP/YFP FRET ICDI-IQ, plate reader, 10 min; percent FRET-ratio fall versus neutral wells; inhibition, % at 12.3 µM; 340,000 tested, 0.098% active; AID 743397;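 active = mean replicate inhibition of at least 30% and at least 1% of replicates passing that level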;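 note: 0% = median of the neutral control wells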
FAS-TE inh = inhibitors of human fatty acid synthase thioesterase domain | AID 602261 | recombinant FAS-TE, OMFH fluorogenic substrate, fluorescence endpoint | 360,000 tested, 0.67% active | inhibition, % at 15 µM;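 active = compounds whose normalised, plate-corrected inhibition of enzyme fluorescence in the single-dose primary screen is 50% or more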;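 note: 0% = DMSO with enzyme and 100% = substrate without enzyme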
The depositor's hits bear a star; i = inactive; . = not tested or not shown. The list is not random: actives were taken first. Their share in the collection is about 2.9%.

SMILES	ADAM17 inh	NRP1-CendR mod	ADAM10 inh	Arrestin-AP2 inh	CaV13 FRET inh	FAS-TE inh
O=C(Nc1ccccc1)C1CCCCN1S(=O)(=O)c1ccccc1 (stereo not given)	-4.5	-0.4	1.5	30.9	1.5	3.4
CCOc1ccccc1N=c1oc2cc(O)ccc2cc1C(=O)NCC1CCCO1 (stereo not given)	i	-16.8	i	15.1	32.8*	-4.9
COc1cc(/C=N/NC(=O)C(=O)NCC2CCCO2)ccc1O (stereo not given)	5.2	38.8*	8.6	0.1	-4.0	-6.7
CSC[C@H]1CN(c2ccc(Br)cc2)C(=O)[C@@H]1CC(=O)Nc1ccc(Br)cc1	-0.9	-4.6	-9.4	.	-5.8	8.4
C#CCOCCOCCOCCNc1nc(N2CCN(C(=O)Cn3cc(CCCN=C(N)N)nn3)CC2)nc(N2CCN(C(=O)Cn3cc(CC(C)O)nn3)CC2)n1 (stereo not given)	-5.2	25.1*	12.7	2.1	-4.2	-11.8
Oc1cc(NCCN2CCOCC2)cc2cccnc12	-7.6	29.3*	-22.4	3.6	-10.4	-2.3
CCn1c(N)c(C(=O)NCc2cccnc2)sc1=S	0.8	25.8*	2.4	2.6	-6.0	-1.3
CN(C)/C(=N\S(=O)(=O)c1ccccc1)c1ccccc1	-1.5	27.3*	5.5	27.0	-2.4	-7.0
N#Cc1ccc(/C=C\c2nccc3c2[nH]c2ccccc23)cc1	-102.5	-150.0	-349.2	-2.1	38.1*	5.7
O=C(O)CN1C(=O)/C(=C\c2cc(Br)ccc2OCc2ccc(Cl)cc2Cl)SC1=S	.	-117.0	.	-4.0	.	86.1*
COc1ccc(N(C(=O)CCl)C(C(=O)NCCc2ccccc2)c2cccs2)cc1 (stereo not given)	1.0	-7.3	-6.8	3.0	-5.0	62.6*
COC(=O)c1cc2c(c3c4cc(F)ccc4n(S(=O)(=O)c4ccc(C)cc4)c13)C(=O)N(Cc1ccccc1OC)C2	-4.8	.	-2.7	.	-3.9	.
Cc1cccc(N2C(=O)N3[C@H](c4ccc(Cl)cc4)[C@@H]4C(=O)N(C5CCCCC5)C(=O)[C@@H]4[C@]3(Cc3ccc(Cl)cc3)C2=O)c1	.	14.0	.	0.7	.	94.5*
CCC(=O)N1CC2(CC(c3cccc(NC(=O)CC(c4ccccc4)c4ccccc4)c3)=NO2)C[C@H]1C(N)=O (stereo not given in full)	3.5	-4.1	6.9	18.1	-12.6	0.6
CCOC(=O)C1=CCN(S(=O)(=O)c2ccc(C)cc2)C1c1ccc(Cl)cc1 (stereo not given)	6.5	17.8	12.1	.	-6.4	18.6
Cc1ccc(S(=O)(=O)c2cc3c(=O)n4ccccc4nc3n(C)c2=N)cc1	-60.0	-12.9	-200.9	-2.4	79.6*	11.7
O=C(CN(c1ccc(Br)cc1)S(=O)(=O)c1ccc(Cl)c([N+](=O)[O-])c1)NCC1CCCO1 (stereo not given)	0.9	7.3	3.3	4.5	-8.3	19.2
CC(C)OC(=O)N(C)C[C@@H]1OCc2cn(nn2)CCCC(=O)N([C@@H](C)CO)C[C@H]1C	2.3	0.9	-3.3	.	-5.1	-5.4
Cc1cccc(-c2cccc3c4c([nH]c23)[C@@H]2C[C@H](N(C)C(=O)Nc3ccccc3C)[C@H]([C@H](C)O)CN2CC4)c1	-3.4	.	-19.9	.	.	.
CN(C1=NS(=O)(=O)N=C(N(C)c2ccccc2)O1)c1ccccc1	-10.4	5.1	-22.4	.	-7.1	-6.0
Cc1cc(N2CCC[C@@H]2C)nc2ccccc12	-27.4	.	-63.9	.	.	.
COc1ccc(C(=O)NCc2cccs2)cc1S(=O)(=O)N1CCOCC1	-3.6	3.4	4.2	-7.7	-3.7	-5.4
COc1ccc(C2CC(C(F)(F)F)n3nc(C(=O)O)c(Cl)c3N2)cc1OC (stereo not given)	-1.2	35.3*	5.5	5.4	-3.5	-9.4
CC1CCN(C(=O)c2[nH]cnc2C(=O)NCc2ccc(CNC(=O)OC(C)(C)C)cc2)CC1	-6.3	30.0*	-7.7	-9.3	-4.4	-14.4
O=C1Nc2ccccc2-c2nnnn2C1N1CCC(Cc2ccccc2)CC1 (stereo not given)	-0.6	16.5	-6.4	.	-7.1	.
SMILES	ADAM17 inh	NRP1-CendR mod	ADAM10 inh	Arrestin-AP2 inh	CaV13 FRET inh	FAS-TE inh
C=CCn1c(COc2ccc(C)cc2)nnc1SCC(=O)Nc1cc(Cl)cc(Cl)c1	4.6	.	6.9	.	.	.
COc1ccc(/C=C/C(=O)c2cc(F)ccc2OC(=O)c2ccccc2)cc1OC	10.7*	0.1	11.5	27.1	-6.0	0.5
CCC1CCCCN1C(=S)Nc1ccc(OC(F)F)cc1 (stereo not given)	-3.9	26.7*	-2.1	9.9	-5.4	-4.1
O=C1OCCN1C(=O)[C@H]1[C@H](c2ccccc2)C(c2cccc(Cl)c2)=NN1c1ccc(Br)cc1	-130.7	-11.7	i	-3.1	-9.1	48.9
Nc1c(-c2cccc(Cl)c2)cnn1-c1cccc(C(F)(F)F)c1	8.6*	-4.5	19.2	-3.5	-4.6	35.6
COc1cc(Cl)ccc1OC1(C)CCN(Cc2ccc(-c3ccccn3)cc2)C1 (stereo not given)	0.8	14.8	1.8	.	-4.8	9.0
CC(C)(C)OC(=O)[C@H](Cc1ccccc1)NC(=O)c1nc[nH]c1C(=O)N1CCNCC1	-1.9	34.2*	-2.9	-7.5	-9.5	-9.0
COc1cccc2c(=O)c3ccoc3n(C)c12	-176.1	-8.9	i	15.1	.	-4.7
COc1ccc(C2=NN(C(=O)c3cccc([N+](=O)[O-])c3)C(c3cccc([N+](=O)[O-])c3)C2)cc1 (stereo not given)	-0.5	-14.9	5.2	-6.1	-7.1	50.1*
COc1ccc(NC(=S)NC(NC(=O)c2cccc3ccccc23)C(Cl)(Cl)Cl)c([N+](=O)[O-])c1 (stereo not given)	7.5	-0.4	12.9	-5.8	.	20.9
COc1ccccc1N1CCN(C2CCC(C)CC2)CC1 (stereo not given)	-2.1	5.0	-6.4	-10.9	50.1*	-7.5
CCOC(=O)N1CCN(C(=O)C[C@H]2C[C@@]3(C(=O)OC)C(=C[C@H](C(C)C)O[C@@H]3C3CC3)N(Cc3ccccc3)C2=O)CC1	3.0	.	0.0	.	-4.4	.
O=C(NCC1CC1)C1Cc2c(-c3ccc(Cl)cc3)ccnc2O1 (stereo not given)	-2.8	-6.3	-20.4	.	-6.4	-0.4
CCn1c(=S)[nH]c2ccccc21	3.6	9.8	1.9	-10.6	-4.9	-7.8
COc1ccc(C=NCCc2ccc(OC)c(OC)c2)cc1OC	-5.5	2.2	-17.7	.	-17.8	-7.2
O=C(CC[C@H]1O[C@@H](n2cnc3c(NC(=O)c4ccccc4)ncnc32)[C@H](O)[C@@H]1O)N[C@@H](CO)Cc1c[nH]c2ccccc12	0.9	-1.9	-9.8	.	-9.1	-4.0
COc1cc(-c2nc(C(=O)NC3CCN(Cc4ccccc4)CC3)cc3c2[nH]c2ccccc23)cc(OC)c1OC	.	-1.5	.	4.9	.	77.2*
CC(C)C1C(C#N)=C(N)Oc2n[nH]c(-c3ccc4ccccc4c3)c21 (stereo not given)	6.2	27.2*	12.8	19.7	.	35.3

Source: PubChem BioAssay
